Measurements as given in PMC2034471 (Nucleic Acids Research, 2007).
Changes are numbered by the printed parent chain. In names and notes the source's numbering stands. One block for each molecule: values may come before it. Ends that are not written are not given here. Me2 = dimethylated (lysine)

Tests used:
[1] = tested on: rad9Δ cells complemented with rad9ΔTudor allele; experiment: resistance of yeast cells to genotoxic stress, spot test; type: cell-based, Saccharomyces cerevisiae; settings: 10-fold serial dilutions on YPD plates with drug; versus wild-type RAD9
In short: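 The rad9Δ-L157 full RAD9 deletion strain carried a URA3 YCp50 plasmid: empty, wild-type RAD9 under its own promoter, or RAD9 lacking tudor aa 754–947. Overnight YPD cultures were diluted to OD 0.1 and grown 4–5 h. Tenfold dilutions were spotted on YPD ± camptothecin or 4-nitroquinoline 1-oxide, or plates given UV (120 J/m2) or X-rays (150 Gy, 2.5 Gy/min).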

ScRad9[754–947] = experiment: NMR titration of ScRad9[754–947] with histone peptides; type: binding, Saccharomyces cerevisiae; settings: ^1H-^15N HSQC, 600 MHz; protein 0.2–0.5 mM; 50 mM MES pH 6, 50 mM NaCl
In short: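 15N-labelled protein (0.2–0.5 mM) in 50 mM MES pH 6, 50 mM NaCl, 1 mM EDTA, 1 mM NaN3, protease inhibitors, TSP reference. Methyl-lysine H3-K79 and H4-K20 tail peptides titrated to 9-, 7-, 5- or 2-fold molar excess. Weighted shift |Δδ1H| + 0.1×|Δδ15N| plotted against ligand concentration; Kd fitted from the curves.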

[2] = tested on: mouse 53BP1 tudor fragment (1463–1617); experiment: isothermal titration calorimetry; type: binding; settings: 30°C; for Ka (ITC): 50 mM Tris/HCl pH 7.2, 50 mM NaCl, protein 18–33 µM, one-site model; for TΔS / ΔG / ΔH: ITC; for TΔS / ΔG: pH 7.2; for ΔH: pH 7.2, one-site model
In short: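 Protein in the cell titrated with H4-K20me2 or H4K20me2-long peptide, generally 10–15 times more concentrated, both equilibrated in the same buffer, by automatic 5–10 µl injections. The first 2 µl injection was excluded. Peaks were integrated and baseline-corrected. Heat of dilution was taken from peptide injected into buffer. One-site fitting gave n, Ka and ΔH.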

[3] = target: Mm53BP1[1463–1617] (mouse) (UniProt P70399); experiment: NMR titration
Mm53BP1[1463–1617] = Mm53BP1[1463–1617] (mouse, UniProt P70399 1463-1617); experiment: ITC
[4] = tested on: single-stranded and double-stranded DNA; settings: EMSA; human 53BP1; ref [33]; cited from earlier work
[5] = tested on: 146 bp double-stranded DNA; experiment: EMSA, 146 bp ds DNA; type: binding; settings: DNA 26 nM, 2- to 128-fold molar excess of protein
In short: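 146 bp fragment made by PCR on a pUC(357.4) digest template and 5′-end labelled with 32P-ATP/T4 polynucleotide kinase at 37°C. Protein fragments incubated with labelled DNA for 2 h at 22°C in 50 mM Tris–HCl pH 8.0, 1 mM EDTA, 1 mM AEBSF, 1 mM DTT, 50 mM NaCl, 0.1% triton X-100. Resolved on pre-run 6% native polyacrylamide (29:1) in 0.5× TEG at 70 V. Complexes detected by autoradiography of dried gels at –80°C.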

10 bp oligonucleotide = settings: NMR; ref [15]; cited from earlier work
[6] = aggregation / stability of Rad9 fragments in solution; type: physicochemical
DNA = experiment: surface plasmon resonance, DNA binding; settings: versus wild-type ScRad9[754–931]; data not shown
H3 from calf thymus = experiment: GST-pulldown, binding to histone H3; settings: calf thymus H3, immunoblotting after elution from beads; data not shown
histone H3 = settings: GST fusion; ref [16],[32]; cited from earlier work

Molecule: CC[C@@]1(O)C(=O)OCc2c1cc1n(c2=O)Cc2cc3ccccc3nc2-1 [camptothecin]
sensitivity of rad9ΔTudor cells to DNA damage [1]: hypersensitivity to DNA damage which was particularly pronounced

binding to ScRad9[754–947] (^1Hn and ^15N chemical shifts) (ScRad9[754–947]): cannot bind
Molecule: KRHRK*ILRD [yeast H4K20me2]

binding to ScRad9[754–947] (^1Hn and ^15N chemical shifts) (ScRad9[754–947]): cannot bind
Molecule: KRHRK*VLRD [metazoan H4K20me2]
Ka (ITC) [2]: 130000 ± 16000 M⁻¹
TΔS [2]: 4.9 kcal/mol
ΔG [2]: –7.1 kcal/mol
ΔH [2]: –2.2 ± 0.1 kcal/mol

Molecule: O=[N+]([O-])c1cc[n+]([O-])c2ccccc12 [4-nitroquinoline 1-oxide]
sensitivity of rad9ΔTudor cells to DNA damage [1]: hypersensitivity to DNA damage

Molecule: GKGGAKRHRK*VLRDNIQGK [H4-K20me2-long]
Ka (ITC) [2]: 110000 ± 16000 M⁻¹
TΔS [2]: 4.6 kcal/mol
ΔG [2]: –6.9 kcal/mol
ΔH [2]: –2.3 ± 0.1 kcal/mol

Kd [3]: 1500 µM
Molecule: H3-K79me2 peptide

Ka (Mm53BP1[1463–1617]): 110000 M⁻¹
Kd (Mm53BP1[1463–1617]): 8.8 µM
dH (Mm53BP1[1463–1617]): -2.3 ± 0.1 kcal/mol
stoichiometry N (Mm53BP1[1463–1617]): 1
Molecule: GKGGAKRHRKVLRDNIQGK (K* dimethylated (K20, tenth residue of the peptide)) [Metazoan H4-K20me2-long peptide]

B1: 1480–1616: human 53BP1 fragment 1480–1616 containing the tudor region (protein, UniProt Q12888 1480-1616, looked up, fragment)
chain: SSPGNSFVGLRVVAKWSSNGYFYSGKITRDVGAGKYKLLFDDGYECDVLGKDILLCDPIPLDTEVTALSEDEYFSAGVVKGHRKESGELYYSIEKEGQRKWYKRMAVILSLEQGNRLREQYGLGPYEAVTPLTKAAD
interaction with DNA in vitro [4]: interact with single-stranded and double-stranded DNA in vitro

Ka (Mm53BP1[1463–1617]): 130000 M⁻¹
Kd (Mm53BP1[1463–1617]): 7.7 µM
dH (Mm53BP1[1463–1617]): -2.2 ± 0.1 kcal/mol
stoichiometry N (Mm53BP1[1463–1617]): 1
Molecule: KRHRK(Me2)VLRD [Metazoan H4-K20me2 peptide]

B2: Mm53BP1[1463–1617]: mouse 53BP1 fragment 1463–1617, tandem tudor region (protein)
chain: PFQAATGSSDGLDSSSSGNSFVGLRVVAKWSSNGYFYSGKITRDVGAGKYKLLFDDGYECDVLGKDILLCDPIPLDTEVTALSEDEYFSAGVVKGHRKESGELYYSIEKEGQRKWYKRMAVILSLEQGNRLREQYGLGPYEAVTPLTKAADISLD
interaction with 146 bp ds DNA by gel retardation [5]: could not detect any interaction
affinity for 10 bp oligonucleotide, in words (10 bp oligonucleotide): millimolar affinity interaction

B3: ScRad9[754–931]: shorter fragment 754–931 of S. cerevisiae Rad9 (protein, UniProt P14737 754-931, looked up, fragment)
chain: GKDSKEQSYVFPEGIRTADNSFLSKDDIIFGNAVWCQYTWNYKFYPGILLEVDTNQDGCWIYFETGRSLTKDEDIYYLDIRIGDAVTFDGNEYVVVGLECRSHDLNIIRCIRGYDTVHLKKKNASGLLGKRTLIKALSSISLDLSEWAKRAKIILEDNEKNKGDAYRYLRHPIRGRKS
aggregation propensity / rate relative to ScRad9[754–947] [6]: same aggregation propensity

DNA-binding capacity by surface plasmon resonance (DNA): looses the DNA-binding capacity
B4: ScRad9[754–931,C789A,C812S,C853S] (protein, UniProt P14737 754-931, looked up, variant C789A C812S C853S)
chain: B3 chain with C36A, C59S, C100S
aggregation propensity / rate relative to ScRad9[754–947] [6]: 1.5 times faster

B5: GST-ScRad9[754–947]: GST fusion of ScRad9[754–947] (protein)
chain: GKDSKEQSYVFPEGIRTADNSFLSKDDIIFGNAVWCQYTWNYKFYPGILLEVDTNQDGCWIYFETGRSLTKDEDIYYLDIRIGDAVTFDGNEYVVVGLECRSHDLNIIRCIRGYDTVHLKKKNASGLLGKRTLIKALSSISLDLSEWAKRAKIILEDNEKNKGDAYRYLRHPIRGRKSMTNVLSPKKHTDDEKD
modifications: left off: GST, end not stated, kept
H3 captured in GST-pull-down (H3 from calf thymus): not together

B6: GST-ScRad9[750–917]: Rad9 construction reported by two different groups; stability by NMR tested here (protein, UniProt P14737 750-917, looked up, fragment)
chain: ETGSGKDSKEQSYVFPEGIRTADNSFLSKDDIIFGNAVWCQYTWNYKFYPGILLEVDTNQDGCWIYFETGRSLTKDEDIYYLDIRIGDAVTFDGNEYVVVGLECRSHDLNIIRCIRGYDTVHLKKKNASGLLGKRTLIKALSSISLDLSEWAKRAKIILEDNEKNKGD
modifications: GST tag
NMR signal lost ([6]; after 2.5 h at 30°C): 40%
capture of histone H3 (histone H3): capture of histone H3

B7: fragments 1319–1480: human 53BP1 fragment 1319–1480 containing the RG-rich stretch (protein, UniProt Q12888 1319-1480, looked up, fragment)
chain: TSLSAMHSSGSSGKGAGPLRGKTSGTEPADFALPSSRGGPGKLSPRKGVSQTGTPVCEEDGDAGLGIRQGGKAPVTPRGRGRRGRPPSRTTGTRETAVPGPLGIEDISPNLSPDDKSFSRVVPRVPDSTRRTDVGAGALRRSDSPEIPFQAAAGPSDGLDAS
interaction with DNA in vitro [4]: interact with single-stranded and double-stranded DNA in vitro
